Screens from PubChem.
DENV2 CPE = DENV2-induced cell death inhibition; DENV2-infected cells, cytopathic effect rescue, plate reader; CPE inhibition, % at 9.99 µM; actives 1.7% (n = 350,000); in the data active = CPE inhibition above about 20%, passing the limit was not always enough; inconclusive = no clear call, values can overlap the other calls; tested in BHK-21 cells
E-selectin induc = E-selectin induction on HUVECs | P16581 | HUVEC E-selectin immunofluorescence imaging; normalized: neutral wells 0, TNF-alpha wells 100 | activation, % at 7.58 µM | actives 0.37% (n = 260,000);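 active = mean E-selectin-positive cell signal at least 10% of the positive control, reached in at least 60% of replicates, without over 20% cell loss; inconclusive = no rule given, readout overlaps actives, possibly toxicity-flagged; inactive = the rest, including those meeting only one limit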
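Assay system: HUVEC primary endothelial cells. Input: 3,000 HUVEC seeded per well. Doses: one compound dose added by pin transfer. Read-out basis: % PE-positive cells. Benchmarks: TNF-alpha high, DMSO low. Detection: immunofluorescence imaging. Buffer or medium: EGM-2, gelatin.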
SIRT5 inh = blocks human SIRT5 desuccinylation of peptide | actives 1.1% (n = 330,000) | Purified SirT5, succinyl-peptide AMC, trypsin-coupled fluorescence | inhibition, % at 15 µM; in the data active = inhibition above about 15%; inconclusive = no clear call, values can overlap the other calls
Target sequence (Q9NXA8 whole entry, looked up): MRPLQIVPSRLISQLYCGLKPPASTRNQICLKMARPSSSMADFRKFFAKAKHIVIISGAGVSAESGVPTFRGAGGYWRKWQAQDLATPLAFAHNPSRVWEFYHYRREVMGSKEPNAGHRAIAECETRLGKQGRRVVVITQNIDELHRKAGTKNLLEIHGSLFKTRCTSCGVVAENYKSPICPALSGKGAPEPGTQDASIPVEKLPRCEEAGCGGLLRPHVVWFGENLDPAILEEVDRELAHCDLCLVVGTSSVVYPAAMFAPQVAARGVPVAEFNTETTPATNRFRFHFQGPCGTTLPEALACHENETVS
Of the large screens only hits and unclear results are named; the others gave an inactive call; ! = not confirmed by another sample. Only some compounds are listed: those with a hit (about 2.8% of all), similar ones and a draw of the others.

Cc1ccc(S(=O)(=O)Oc2ccc(/C=N/N=C3/NC(=O)C(CC(=O)O)S3)cc2)cc1 (stereo unspecified)	SIRT5 inh 28.4 (no result: E-selectin induc)
O=C(NCC[C@H]1CC[C@@H](NC(=O)c2cccnc2)[C@H](CO)O1)Nc1ccc(F)cc1	DENV2 CPE 20.6
C[C@H]1CCCCO[C@@H](CN(C)C(=O)Nc2ccc(F)cc2)[C@@H](C)CN([C@@H](C)CO)C(=O)c2cc(NS(C)(=O)=O)ccc2O1	none
C[C@H]1CN([C@@H](C)CO)C(=O)c2cc(NS(C)(=O)=O)ccc2O[C@H]1CN(C)C(=O)Nc1ccccc1	none
CN1C2CCC1CC(NS(=O)(=O)c1ccc(C#N)cc1)C2 (stereo unspecified)	none
COc1ccc2nc(NC(=O)c3ccc([N+](=O)[O-])o3)sc2c1	DENV2 CPE 21
COc1ccc(CN2C[C@@H](O)COC[C@H]3O[C@H](CC(=O)N4CCc5ccccc5C4)CC[C@@H]32)cc1	none
CC(=O)[C@]12O[C@@]3(COC[C@H](c4ccccc4)N3C1=O)[C@H]1C(=O)N(c3ccccc3)C(=O)[C@H]12	none (no result: E-selectin induc)
O=C(C[C@@H]1CC[C@@H]2[C@H](COC[C@@H](O)CN2Cc2nccs2)O1)NCc1ccc(Cl)cc1	none
C[C@@H]1CCCCO[C@@H](CN(C)C(=O)c2ccccc2)[C@H](C)CN([C@@H](C)CO)C(=O)c2cc(NS(=O)(=O)c3ccc(Cl)cc3)ccc2O1	none
CNC(=O)C[C@@H]1CC[C@@H]2[C@H](COC[C@H](O)CN2C(=O)c2ccccn2)O1	DENV2 CPE 69.3
COc1ccc(S(=O)(=O)Nc2ccc3c(c2)C(=O)N([C@@H](C)CO)C[C@@H](C)[C@@H](CN(C)C(=O)Nc2c(C)noc2C)OCCCC[C@H](C)O3)cc1	none
C[C@@H]1CN([C@@H](C)CO)C(=O)c2cc(C#CC3CC3)cnc2O[C@@H]1CN(C)C(=O)c1ccccc1	E-selectin induc 97
C[C@@H]1CN([C@H](C)CO)C(=O)c2cccc(NC(=O)c3nc4ccccc4s3)c2O[C@H]1CN(C)C(=O)Nc1cccc2ccccc12	none (no result: DENV2 CPE, SIRT5 inh)
C[C@@H]1CN([C@H](C)CO)C(=O)c2cc(C#CCN(C)C)cnc2O[C@@H]1CN(C)C(=O)Nc1cccc(F)c1	none
Cc1noc(C)c1S(=O)(=O)Nc1ccc2c(c1)CC(=O)N([C@@H](C)CO)C[C@@H](C)[C@H](CN(C)Cc1ccc(-c3ccccc3)cc1)O2	none
C[C@@H]1CN([C@H](C)CO)S(=O)(=O)c2ccc(-c3cccc(F)c3)cc2O[C@@H]1CN(C)CC1CC1	none
O=C(C[C@H]1CC[C@H](NC(=O)CN2CCOCC2)[C@@H](CO)O1)NC1CCCCC1	none
CCOc1ccc(Cl)cc1CNCCCSc1ncccn1	none (no result: E-selectin induc)
COc1cc(C(=O)N2CCN(C3CCCCC3)CC2)cc(OC)c1OC	none (no result: E-selectin induc)
COc1cccc(NS(=O)(=O)c2ccc3c(c2)CCCN3C(C)=O)c1	none (no result: E-selectin induc)
C[C@@H]1CN([C@@H](C)CO)C(=O)c2cc(NC(=O)c3ccncc3)ccc2O[C@@H](C)CCCCO[C@@H]1CN(C)Cc1ccc(C(F)(F)F)cc1	SIRT5 inh 16
C[C@H]1CN([C@@H](C)CO)C(=O)Cc2cc(NC(=O)Nc3ccc(C(F)(F)F)cc3)ccc2O[C@H]1CN(C)S(=O)(=O)c1cccs1	none
CCCC(=O)Nc1ccc2c(c1)C(=O)N(C)C[C@@H](OC)[C@H](C)CN(C(=O)CC)[C@@H](C)CO2	none (no result: DENV2 CPE, SIRT5 inh)
C[C@H]1CN([C@@H](C)CO)C(=O)c2cc(C#Cc3ccncc3)cnc2O[C@H]1CN(C)CC1CCCC1	none
CCC(=O)N1C[C@@H](C)[C@H](OC)CN(C)C(=O)c2cc(NC(=O)Nc3cccc(F)c3)ccc2OC[C@@H]1C	SIRT5 inh 15
Cc1noc(C)c1S(=O)(=O)Nc1ccc2c(c1)C(=O)N([C@@H](C)CO)C[C@@H](C)[C@H](CN(C)CC1CC1)OCCCC[C@H](C)O2	none (no result: SIRT5 inh)
O=S(=O)(N[C@@H]1CC[C@@H](CCn2cc(-c3ccccn3)nn2)O[C@H]1CO)c1cccc(F)c1	none
O=C(OCc1ccccc1)N1CCCC2CC1c1ccccc12 (stereo unspecified)	DENV2 CPE 44 (no result: E-selectin induc)
CC(C)(C)[S@](=O)N1Cc2cc(C(=O)NCc3ccncc3)nc(-c3cccc(-c4ccc(C#N)cc4)c3)c2[C@@H]1CCO	none (no result: SIRT5 inh)
COc1cccc(NC(=O)N2[C@@H]3CNC[C@H]2C3c2ccc(/C=C/c3ccccc3)cc2)c1 (stereo partly specified)	DENV2 CPE 89!
CCCNC(=O)N1[C@@H]2CN(C(=O)c3cccnc3)c3ccccc3[C@@H]2[C@@H]1CO	none
CCN1C(=O)[C@H]2[C@@H](c3ccc(OC)cc3)N3C(=O)CN(CCOC)C(=O)[C@@]3(C)[C@H]2C1=O	DENV2 CPE 98.4
O=c1ccn(C2CC(O)C(COC(c3ccccc3)(c3ccccc3)c3ccccc3)O2)c(=O)[nH]1 (stereo unspecified)	DENV2 CPE 47 (no result: E-selectin induc)
O=C(C[C@H]1CC[C@@H](NC(=O)c2cccc(F)c2)[C@H](CO)O1)Nc1nccs1	none
O=C(CN1CCOCC1)Nc1ccc(Cl)cc1	none (no result: E-selectin induc)
C[C@@H]1CN([C@@H](C)CO)C(=O)c2cc(C#CC3CC3)cnc2O[C@H]1CN(C)Cc1ccccc1C(=O)O	none
CCCNC(=O)N1CC2(C1)[C@@H](c1ccccc1)[C@@H](CO)N2C(=O)C1CCCC1	none
Cc1cc(N)n(-c2ccc(C(=O)O)cc2)n1	none (no result: E-selectin induc)
CCCCCCN(C(=O)CCCCCN1C(=O)NC(c2ccc(-c3ccccc3)cc2)C(C(=O)OCc2ccccc2)=C1C)C(C(=O)NCCCC)c1ccccn1 (stereo unspecified)	DENV2 CPE 23.2 (no result: SIRT5 inh)
C[C@@H]1CCCCO[C@H](CN(C)C(=O)C2CCCCC2)[C@H](C)CN([C@@H](C)CO)C(=O)c2cc(NS(=O)(=O)c3ccc(F)cc3)ccc2O1	SIRT5 inh 16
COc1ccc(S(=O)(=O)N(C)C[C@@H]2Oc3ccc(NC(=O)NC4CCCCC4)cc3C(=O)N([C@H](C)CO)C[C@H]2C)cc1	none
COc1ccc(CN(C)C[C@H]2Oc3ccc(NC(=O)Nc4ccc(C(F)(F)F)cc4)cc3C(=O)N([C@H](C)CO)C[C@H]2C)cc1	none
C[C@@H]1CN([C@H](C)CO)C(=O)Cc2cc(NC(=O)Cc3cn(C)c4ccccc34)ccc2O[C@H]1CN(C)Cc1ccc(C(F)(F)F)cc1	DENV2 CPE 33.0, E-selectin induc 152.3
COCC(=O)N1CC[C@@H]2[C@H](CO)Nc3ccc(C#Cc4ccc(OC)cc4)cc3[C@@H]21	none
COCC(=O)N1C[C@@H](C)[C@@H](OC)CN(C)C(=O)c2cc(NC(=O)c3ccc(OC)cc3)ccc2OC[C@H]1C	DENV2 CPE 34
N#CCNC(=O)c1nn2c(C(F)(F)F)cc(-c3ccccc3)nc2c1Br	none
CN(C)c1ccc2c(c1)[C@@H]1C[C@H](CC(=O)NCC3CC3)O[C@@H](CO)[C@@H]1O2	none
Cc1cc(C)cc(NC(=O)COC(=O)CCCC2=NS(=O)(=O)c3ccccc3N2)c1	none
COc1ccc2ccccc2c1/C=N/NC(=O)c1nnn(-c2nonc2N)c1C(C)C	SIRT5 inh 28.3
COc1ccc(CN(C)C[C@@H]2Oc3ccc(NS(=O)(=O)c4ccccc4)cc3C(=O)N([C@H](C)CO)C[C@@H]2C)cc1	none
Cc1ccc(C(=O)Nc2ccc(CN3CCCCC3)cc2)c(C)c1	DENV2 CPE 34.8 (no result: E-selectin induc)
CN(C)CCCNC(=O)C[C@@H]1CC[C@H]2[C@@H](COC[C@H](O)CN2S(=O)(=O)c2ccccc2)O1	DENV2 CPE 59.9
COCC(=O)N1CC[C@H]2[C@H](CO)Nc3ccc(C#Cc4ccc(OC)cc4)cc3[C@H]21	DENV2 CPE 29, SIRT5 inh 15
COc1ccc2c3c(n(C)c2c1)[C@H](CO)N(C(=O)c1ccncc1)CC31CN(S(C)(=O)=O)C1	DENV2 CPE inconclusive (no result: SIRT5 inh)
CC(=O)N1CC[C@@H]2[C@H]1c1cc(-c3ccc(C#N)cc3)ccc1N(C)[C@H]2CO	none
C[C@@H]1CN([C@H](C)CO)C(=O)CCCn2cc(nn2)CO[C@@H]1CN(C)S(=O)(=O)c1ccc(Cl)cc1	none
CO[C@@H]1CN(C)C(=O)c2ccc(NC(=O)c3cnccn3)cc2OC[C@@H](C)N(C)C[C@H]1C	none (no result: DENV2 CPE, SIRT5 inh)
